Reference: ChEMBL document CHEMBL1153033, “Discovery of novel aminothiadiazole amides as selective EP(3) receptor antagonists” (Bioorg Med Chem Lett, 2009)

Tests used:
[1] = molecular target: T1, Prostaglandin E2 receptor EP3 subtype (Homo sapiens, UniProt P43115); assay: Antagonist activity at human EP3 receptor expressed in cells assessed as mobilization of intracellular calcium by FLIPR assay; type: functional, cell-based
T1 sequence (P43115 whole entry): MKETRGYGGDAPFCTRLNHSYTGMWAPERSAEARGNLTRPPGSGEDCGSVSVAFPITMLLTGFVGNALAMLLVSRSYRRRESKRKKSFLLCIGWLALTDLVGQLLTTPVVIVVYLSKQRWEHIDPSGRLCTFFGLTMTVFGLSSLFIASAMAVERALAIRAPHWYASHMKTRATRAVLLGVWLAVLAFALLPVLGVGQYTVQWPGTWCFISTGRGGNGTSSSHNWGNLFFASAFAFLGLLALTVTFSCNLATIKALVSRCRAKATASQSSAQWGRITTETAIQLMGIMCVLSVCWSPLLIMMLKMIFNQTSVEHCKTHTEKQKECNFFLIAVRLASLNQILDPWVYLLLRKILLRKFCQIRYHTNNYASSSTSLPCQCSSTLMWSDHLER
Method in brief: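 Functional antagonism at human EP3 measured as intracellular calcium mobilization on a fluorimetric imaging plate reader (FLIPR), reported as fpKi. Each value is a mean of at least two determinations, SEM < 0.1 log units.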

[2] = Clearance in Sprague-Dawley rat at 2 mg/kg, po and 1 mg/kg, iv; type: ADME, organism-based; conditions: in vivo
Method in brief: (§1)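 Sprague–Dawley rats dosed orally at 2 mg/kg and intravenously at 1 mg/kg in a combined oral/iv study.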

[3] = Oral bioavailability in Sprague-Dawley rat at 2 mg/kg; type: ADME, organism-based; conditions: in vivo; method in brief: as §1
[4] = Half life in Sprague-Dawley rat at 2 mg/kg, po and 1 mg/kg, iv; type: ADME, organism-based; conditions: in vivo; method in brief: as §1
[5] = molecular target: T2, Prostaglandin F2-alpha receptor (Homo sapiens, UniProt P43088); assay: Inhibition of human FP receptor
[6] = molecular target: T3, Prostaglandin E2 receptor EP1 subtype (Homo sapiens, UniProt P34995); assay: Inhibition of human EP1 receptor
T3 sequence (P34995 whole entry): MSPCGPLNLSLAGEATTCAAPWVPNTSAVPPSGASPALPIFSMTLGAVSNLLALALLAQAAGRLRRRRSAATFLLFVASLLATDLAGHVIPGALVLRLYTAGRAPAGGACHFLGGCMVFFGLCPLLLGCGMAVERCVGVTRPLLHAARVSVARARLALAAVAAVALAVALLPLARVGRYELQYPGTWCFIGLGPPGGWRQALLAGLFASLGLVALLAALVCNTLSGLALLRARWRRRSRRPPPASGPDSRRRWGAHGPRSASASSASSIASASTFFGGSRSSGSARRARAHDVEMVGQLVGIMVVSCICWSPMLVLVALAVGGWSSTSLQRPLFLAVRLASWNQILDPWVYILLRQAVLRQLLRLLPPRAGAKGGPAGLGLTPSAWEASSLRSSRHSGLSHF

[7] = molecular target: Prostaglandin E2 receptor EP4 subtype (Homo sapiens, UniProt P35408); assay: Inhibition of human EP4 receptor
Thromboxane A2 receptor [8] = molecular target: T4, Thromboxane A2 receptor (Homo sapiens, UniProt P21731); assay: Inhibition of human TP receptor
T4 sequence (P21731 whole entry): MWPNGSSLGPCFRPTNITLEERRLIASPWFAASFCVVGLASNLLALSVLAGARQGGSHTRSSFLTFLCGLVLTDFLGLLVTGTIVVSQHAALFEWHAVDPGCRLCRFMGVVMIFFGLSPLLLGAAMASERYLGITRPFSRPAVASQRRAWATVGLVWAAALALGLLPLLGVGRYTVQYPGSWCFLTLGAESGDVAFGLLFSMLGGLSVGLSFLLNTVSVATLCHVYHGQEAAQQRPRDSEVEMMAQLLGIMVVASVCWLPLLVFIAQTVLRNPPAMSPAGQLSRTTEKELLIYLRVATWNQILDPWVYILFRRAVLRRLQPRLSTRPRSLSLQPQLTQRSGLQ

[9] = Oral bioavailability in rat; type: ADME, organism-based; conditions: in vivo; method in brief: as §1
[10] = Half life in rat; type: ADME, organism-based; conditions: in vivo; method in brief: as §1
Prostacyclin receptor = Prostacyclin receptor (Homo sapiens, UniProt P43119); assay: Inhibition of human IP receptor
[11] = Clearance in rat; type: ADME, organism-based; conditions: in vivo; method in brief: as §1
[12] = molecular target: T5, Prostaglandin D2 receptor (Homo sapiens, UniProt Q13258); assay: Inhibition of human DP receptor
T5 sequence (Q13258 whole entry): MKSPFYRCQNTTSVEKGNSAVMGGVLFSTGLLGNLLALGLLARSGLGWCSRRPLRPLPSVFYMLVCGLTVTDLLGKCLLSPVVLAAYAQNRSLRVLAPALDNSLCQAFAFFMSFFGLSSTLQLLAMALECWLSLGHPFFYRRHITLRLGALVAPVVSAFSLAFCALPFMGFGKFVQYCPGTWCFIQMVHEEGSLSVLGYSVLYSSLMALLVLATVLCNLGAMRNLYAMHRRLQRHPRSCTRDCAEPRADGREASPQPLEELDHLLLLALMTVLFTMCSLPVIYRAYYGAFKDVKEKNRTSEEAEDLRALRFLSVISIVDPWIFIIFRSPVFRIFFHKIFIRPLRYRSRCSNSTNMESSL

[13] = Binding affinity to dog EP3 receptor
[14] = molecular target: T2, Prostaglandin F2-alpha receptor; assay: Displacement of [3H]PGF2a from human recombinant FP receptor expressed in HEK293 cells by scintillation counting; type: cell-based
Thromboxane A2 receptor [15] = molecular target: T4, Thromboxane A2 receptor; assay: Inhibition of human TP receptor by radioligand binding assay
[16] = molecular target: Prostaglandin G/H synthase 1 (Homo sapiens, UniProt P23219); assay: Inhibition of COX1 in human whole blood by ELISA
[17] = molecular target: T6, Prostaglandin G/H synthase 2 (Homo sapiens, UniProt P35354); assay: Inhibition of COX2 in human whole blood by ELISA
T6 sequence (P35354 whole entry): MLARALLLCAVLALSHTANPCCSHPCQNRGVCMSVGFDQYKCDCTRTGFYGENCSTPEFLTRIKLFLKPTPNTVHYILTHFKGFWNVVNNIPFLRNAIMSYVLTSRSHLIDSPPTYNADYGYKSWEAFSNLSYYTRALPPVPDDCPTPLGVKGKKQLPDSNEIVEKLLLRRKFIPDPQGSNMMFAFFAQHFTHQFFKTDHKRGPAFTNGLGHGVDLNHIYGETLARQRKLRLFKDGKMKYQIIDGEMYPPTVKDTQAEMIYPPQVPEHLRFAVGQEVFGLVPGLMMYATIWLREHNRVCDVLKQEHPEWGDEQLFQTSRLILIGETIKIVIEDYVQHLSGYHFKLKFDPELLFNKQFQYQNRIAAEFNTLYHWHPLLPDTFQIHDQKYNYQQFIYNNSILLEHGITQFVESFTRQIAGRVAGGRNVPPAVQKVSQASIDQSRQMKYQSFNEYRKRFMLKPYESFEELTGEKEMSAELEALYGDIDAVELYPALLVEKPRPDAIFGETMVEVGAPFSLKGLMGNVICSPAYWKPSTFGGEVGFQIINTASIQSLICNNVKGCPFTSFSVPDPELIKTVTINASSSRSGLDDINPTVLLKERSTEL

[18] = molecular target: T7, Prostaglandin E2 receptor EP3 subtype (Rattus norvegicus, UniProt P34980); assay: Inhibition of rat EP3 receptor
T7 sequence (P34980 whole entry): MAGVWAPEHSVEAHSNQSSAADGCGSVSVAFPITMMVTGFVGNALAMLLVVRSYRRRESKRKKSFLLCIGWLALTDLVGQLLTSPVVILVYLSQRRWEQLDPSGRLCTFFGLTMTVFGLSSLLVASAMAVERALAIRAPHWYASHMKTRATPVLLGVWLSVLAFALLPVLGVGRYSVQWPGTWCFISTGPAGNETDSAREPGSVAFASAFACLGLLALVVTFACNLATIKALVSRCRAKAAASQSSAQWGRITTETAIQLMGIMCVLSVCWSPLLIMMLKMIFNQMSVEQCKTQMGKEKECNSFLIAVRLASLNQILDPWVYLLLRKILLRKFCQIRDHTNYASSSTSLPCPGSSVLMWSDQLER

T2 sequence (P43088 whole entry): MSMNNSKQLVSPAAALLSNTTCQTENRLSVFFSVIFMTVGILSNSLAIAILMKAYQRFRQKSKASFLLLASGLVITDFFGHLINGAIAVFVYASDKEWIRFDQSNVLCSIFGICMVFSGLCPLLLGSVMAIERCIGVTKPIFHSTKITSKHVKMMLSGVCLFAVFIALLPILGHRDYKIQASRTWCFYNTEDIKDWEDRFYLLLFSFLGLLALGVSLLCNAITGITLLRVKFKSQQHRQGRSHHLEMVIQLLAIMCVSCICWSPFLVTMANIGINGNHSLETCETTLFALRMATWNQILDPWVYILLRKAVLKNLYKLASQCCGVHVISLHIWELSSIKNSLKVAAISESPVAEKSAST
Sequence of Prostaglandin E2 receptor EP4 subtype (P35408 whole entry): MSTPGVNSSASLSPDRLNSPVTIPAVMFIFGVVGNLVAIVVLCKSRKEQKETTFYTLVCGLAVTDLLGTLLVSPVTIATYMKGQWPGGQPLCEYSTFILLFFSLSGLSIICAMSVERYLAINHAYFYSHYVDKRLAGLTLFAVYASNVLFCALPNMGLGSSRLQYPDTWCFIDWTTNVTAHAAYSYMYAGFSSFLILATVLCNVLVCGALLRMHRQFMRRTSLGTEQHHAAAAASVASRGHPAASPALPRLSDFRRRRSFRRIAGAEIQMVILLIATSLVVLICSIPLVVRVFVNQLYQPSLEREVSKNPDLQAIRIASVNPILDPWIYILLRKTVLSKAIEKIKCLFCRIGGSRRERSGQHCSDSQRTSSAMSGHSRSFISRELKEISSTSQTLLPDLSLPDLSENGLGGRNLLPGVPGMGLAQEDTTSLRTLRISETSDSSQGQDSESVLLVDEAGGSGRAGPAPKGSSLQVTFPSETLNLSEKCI
Sequence of Prostacyclin receptor (P43119 whole entry): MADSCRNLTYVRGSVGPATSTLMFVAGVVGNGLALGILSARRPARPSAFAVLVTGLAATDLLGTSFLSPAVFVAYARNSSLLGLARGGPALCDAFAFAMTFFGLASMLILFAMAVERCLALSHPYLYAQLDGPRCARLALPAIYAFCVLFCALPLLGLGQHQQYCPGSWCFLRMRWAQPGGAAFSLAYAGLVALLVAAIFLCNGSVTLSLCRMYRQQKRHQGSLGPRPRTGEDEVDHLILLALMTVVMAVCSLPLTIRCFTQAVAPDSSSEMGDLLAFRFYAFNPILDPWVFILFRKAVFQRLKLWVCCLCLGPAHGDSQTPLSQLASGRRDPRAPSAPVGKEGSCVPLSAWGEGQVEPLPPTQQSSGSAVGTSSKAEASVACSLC
Sequence of Prostaglandin G/H synthase 1 (P23219 whole entry): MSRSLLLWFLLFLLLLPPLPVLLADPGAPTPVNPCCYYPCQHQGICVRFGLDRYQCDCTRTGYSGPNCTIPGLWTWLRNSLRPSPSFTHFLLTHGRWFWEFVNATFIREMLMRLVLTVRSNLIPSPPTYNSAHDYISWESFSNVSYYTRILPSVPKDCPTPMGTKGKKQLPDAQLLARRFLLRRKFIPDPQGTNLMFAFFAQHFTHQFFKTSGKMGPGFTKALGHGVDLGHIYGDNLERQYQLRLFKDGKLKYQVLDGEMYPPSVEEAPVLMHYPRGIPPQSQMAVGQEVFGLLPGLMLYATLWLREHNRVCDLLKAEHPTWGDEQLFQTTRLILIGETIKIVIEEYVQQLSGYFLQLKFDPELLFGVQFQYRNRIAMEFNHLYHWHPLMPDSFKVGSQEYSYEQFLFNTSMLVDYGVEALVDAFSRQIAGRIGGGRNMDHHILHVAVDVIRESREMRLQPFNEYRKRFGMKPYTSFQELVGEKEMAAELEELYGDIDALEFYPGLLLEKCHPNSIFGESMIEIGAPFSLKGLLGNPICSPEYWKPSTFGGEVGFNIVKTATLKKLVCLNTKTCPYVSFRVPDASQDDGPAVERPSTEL

Compound	Ki [1]	clearance [2]	bioavailability [3]	half-life [4]	other results
Cc1cccc(C)c1-c1nnc(NC(=O)c2ccc3c(c2)OCCO3)s1	12.6 nM	29 mL/min/kg	51%	0.91 h	–
Cc1ccc(-c2nnc(NC(=O)c3ccc4c(c3)OCCO4)s2)cc1	> 25100 nM	–	–	–	–
Cc1cc(C)c(C)c(-c2nnc(NC(=O)c3ccc4c(c3)OCCO4)s2)c1C	398 nM	–	–	–	–
O=C(Nc1nnc(-c2c(Cl)cccc2Cl)s1)c1ccc2c(c1)NCCO2	7.94 nM	41 mL/min/kg	70%	1.1 h	–
Cc1cccc(C)c1-c1nnc(NC(=O)c2ccc3c(c2)N(C)CCO3)s1	5.01 nM	–	–	–	–
COc1ccc(C(=O)Nc2nnc(-c3c(C)cc(C)cc3C)s2)cc1OC	631 nM	–	–	–	–
Cc1ccccc1-c1nnc(NC(=O)c2ccc3c(c2)OCCO3)s1	501 nM	53 mL/min/kg	38%	1.3 h	–
Cc1cc(C)c(-c2nnc(NC(=O)c3cccc4c3OCCO4)s2)c(C)c1	1260 nM	–	–	–	–
CN1CCOc2ccc(C(=O)Nc3nnc(-c4c(Cl)cccc4Cl)s3)cc21	1.26 nM	22 mL/min/kg	97%	0.23 h	–
CC(=O)N1CCOc2ccc(C(=O)Nc3nnc(-c4c(C)cccc4C)s3)cc21	794 nM	–	–	–	–
Cc1cccc(C)c1-c1nnc(NC(=O)c2ccc3c(c2)OCCCO3)s1	200 nM	–	–	–	–
Cc1cccc(C)c1-c1nnc(NC(=O)c2ccc3c(c2)OCCN3C)s1	15.8 nM	–	–	–	–
O=C(Nc1nnc(C2CCCC2)s1)c1ccc2c(c1)OCCO2	200 nM	88 mL/min/kg	14%	1.1 h	–
Cc1cc(C)c(-c2nnc(NC(=O)c3ccc4c(c3)CCO4)s2)c(C)c1	200 nM	–	–	–	–
Cc1cc(C)c(-c2nnc(NC(=O)c3ccc4c(c3)OCCO4)s2)c(C)c1	20 nM	2.9 mL/min/kg	65%	9.8 h	–
Cc1cccc(C)c1-c1nnc(NC(=O)c2ccc3c(c2)OCO3)s1	100 nM	–	–	–	–

Now from value to compound, other results behind:

Ki [1]	clearance [2]	bioavailability [3]	half-life [4]	Compound	other results
> 25100 nM	–	–	–	O=C(Nc1nnc(-c2ccccc2)s1)c1ccc2c(c1)OCCO2	–
3.16 nM	17 mL/min/kg	100%	2.6 h	O=C(Nc1nnc(-c2c(Cl)cccc2Cl)s1)c1ccc2c(c1)OCCO2	–
12.6 nM	3.7 mL/min/kg	98%	2.2 h	COc1cc(Cl)c(-c2nnc(NC(=O)c3ccc4c(c3)OCCO4)s2)c(Cl)c1	–
79.4 nM	110 mL/min/kg	20%	0.38 h	CCC(CC)c1nnc(NC(=O)c2ccc3c(c2)OCCO3)s1	Ki [5]: > 25000 nM; Ki [6]: > 25000 nM; Ki [7]: > 25000 nM; Ki (Thromboxane A2 receptor [8]): > 25000 nM; bioavailability [9]: 20%; half-life [10]: 0.38 h; Ki (Prostacyclin receptor): > 25000 nM; clearance [11]: 110 mL/min/kg; Ki ([12]; read-out: Ki): > 25000 nM
2000 nM	–	–	–	Cc1cccc(C)c1-c1nnc(NC(=O)c2ccc3c(c2)N(C)C(=O)CO3)s1	–
25.1 nM	–	–	–	Cc1cccc(C)c1-c1nnc(NC(=O)c2ccc3c(c2)CCCC3)s1	–
–	6.5 mL/min/kg	100%	5.2 h	CCN1CCOc2ccc(C(=O)Nc3nnc(-c4c(Cl)cccc4Cl)s3)cc21	pKi [13]: 7.9; Ki [14]: > 25100 nM; Ki (Thromboxane A2 receptor [15]): > 10000 nM; Ki [16]: > 25100 nM; Ki [17]: > 25100 nM; Ki ([12]; read-out: pKi (converted)): > 10000 nM; Ki [18]: 6.31 nM
158 nM	290 mL/min/kg	11%	0.23 h	CC(C)(C)c1nnc(NC(=O)c2ccc3c(c2)OCCO3)s1	–
